OXTR ag: human OXTR agonists, primary screen, fluorescence, CHO-OTR cells, Fluo-8 calcium. Oxytocin receptor (Homo sapiens), P30559. Fluo-8 calcium fluorescence; normalized: DMSO 0%, oxytocin 100%. activation, % at 3 µM. 320,000 compounds, 0.32% hits;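 active = activation above the mean of all tested compounds plus 3 SD, cutoff set per screening run, cut at about 20% in these data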;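 also: peak over basal fluorescence ratio from a 100 s FLIPR kinetic read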
Target sequence (P30559 whole entry, looked up): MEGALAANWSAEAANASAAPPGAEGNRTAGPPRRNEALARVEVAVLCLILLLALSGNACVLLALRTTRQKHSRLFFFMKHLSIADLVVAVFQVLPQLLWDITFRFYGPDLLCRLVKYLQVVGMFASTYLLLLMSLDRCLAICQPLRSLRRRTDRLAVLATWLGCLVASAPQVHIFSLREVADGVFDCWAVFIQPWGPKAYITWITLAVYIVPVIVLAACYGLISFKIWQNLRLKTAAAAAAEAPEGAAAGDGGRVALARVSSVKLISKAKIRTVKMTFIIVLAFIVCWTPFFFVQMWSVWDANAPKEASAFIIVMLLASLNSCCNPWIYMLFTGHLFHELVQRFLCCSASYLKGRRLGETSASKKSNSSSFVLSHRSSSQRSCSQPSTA
TAAR1 agonist: human TAAR1 agonists, primary screen, Fluo-8 calcium fluorescence, CHO RD-HGA16 cells; vehicle wells 0%, saturating PEA agonist 100%; activation, % at 3 µM; 360,000 compounds, 0.99% hits; AID 624467, 2012;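 active = activation above the mean activation of all test compounds in the run plus 3 SD, cut at about 38% in these data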
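test system = CHO RD-HGA16 cells carrying human TAAR1 plus Gα16 | schedule = 17-24 h seeding, 75 min 37 °C dye, 30 min RT | compound dosing = 3 µM single concentration | control set = DMSO and PEA EC100 | replicates = n 1 | signal = Fluo-8 fluorescence, 5 s baseline then 140 s kinetic read | measure = percent activation vs PEA EC100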
V1R ag counter: agonists of human V1a receptor, primary screen, counter-screen for OXTR agonist project, fluorescence, CHO-V1R cells; Vasopressin V1a receptor (Homo sapiens), P37288; Fluo-8 calcium fluorescence, agonist mode; 0% DMSO, 100% 3 nM vasopressin; activation, % at 3 µM; 320,000 compounds, 0.25% hits; AID 2797, 2010;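 active = activation above the mean activation of all tested compounds plus 3 SD, per screening run, cut at about 20% in these data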;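 also: signal is peak over basal fluorescence ratio across a 100 second FLIPR read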
TAAR1 antagonist: human TAAR1 antagonists, primary screen, Fluo-8 calcium fluorescence, CHO RD-HGA16 cells; AID 624466, 2012; inhibition, % at 3 µM; 360,000 compounds, 1.5% hits; antagonist;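 active = inhibition above a per-plate cutoff, the mean inhibition of test compounds on that plate plus 3 SD, cut at about 49% in these data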
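Material: RD-HGA16 CHO cells with stable hTAAR1 and Gα16; Dosing: single nominal final test compound concentration of 3 µM; Schedule: seeding 17-24 h prior, 75-min 37 °C, 30-min RT dye loading; Detection: kinetic Fluo-8 calcium fluorescence measurement; Measure: % inhibition from peak post-agonist over basal fluorescence ratio; Benchmarks: vehicle and agonist controls.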
OXTR potentiator: human OXTR potentiators, primary screen, fluorescence, CHO-OTR cells, Fluo-8 calcium | Fluo-8 calcium fluorescence, potentiator mode; 0% = oxytocin EC15, 100% = EC100 | Oxytocin receptor (Homo sapiens), P30559 | 320,000 compounds, 0.061% hits | AID 2445, 2010 | activation, % at 3 µM;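 active = activation above that plate's cutoff, the mean activation of tested compounds plus 3 SD, cut at about 6.6% in these data, passing the limit was not always enough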
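Measured by – Fluo-8 calcium dye fluorescence · Test system – human OTR in CHO cells · Dosing – one concentration, 3.0 µM compound · Controls – EC15 oxytocin alone as 0%, 75 nM oxytocin as 100% · Evaluation – normalized max/min fluorescence ratio, % activation · Timing – 6 min pre-incubation, 100 s read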
nonsel antag count: nonselective antagonists in TAAR1 counter-screen cells, counter-screen for hTAAR1 antagonist project, cell-based, fluorescence, calcium. 2,400 compounds, 77% hits. counterscreen cell line, antagonist mode. shares compounds with TAAR1 antagonist. inhibition, % at 3 µM. AID 651780, 2012; in the data active = inhibition above about 22%;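 also: CHO-Ga16 host cells stimulated with ATP at an EC80 level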
TAAR1 antag conf: human TAAR1 antagonists, retest of hits, confirmation, cell-based, fluorescence; shares compounds with TAAR1 antagonist; TAAR1-expressing cells, fluorescence antagonist read-out; AID 651785, 2012; 2,400 compounds, 40% hits; inhibition, % at 3 µM; in the data active = inhibition above about 49%;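 also: CHO-Ga16 host cells challenged with agonist PEA near its EC80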
Ga16 ag counter: calcium activation in Ga16-expressing cells, counter-screen for TAAR1 antagonist project, cell-based, fluorescence; shares compounds with TAAR1 antagonist; agonist counterscreen; activation, % at 3 µM; 2,400 compounds, 18% hits; AID 651953, 2012; in the data active = activation above about 12%
TAAR1 ag counter: TAAR1 activation by candidate antagonists – cell-based, fluorescence, counter-screen for TAAR1 antagonist project; activation, % at 3 µM; shares compounds with TAAR1 antagonist; AID 651955, 2012; 2,400 compounds, 2% hits; hTAAR1 cell line, agonist mode; in the data active = activation above about 37%;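 also: CHO cells stably expressing TAAR1 with calcium dye readout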
Numbers stand for hits; 0 = inactive; - = not tested or not shown; ! = a repeat was not active. The list is not random: actives were taken first. Their share in the collection is about 2.3%.

SMILES	OXTR ag	TAAR1 agonist	V1R ag counter	TAAR1 antagonist	OXTR potentiator	nonsel antag count	TAAR1 antag conf	Ga16 ag counter	TAAR1 ag counter
CCOc1ccc2nc(NC(=O)CN3CCC(n4nnc5cc(F)ccc54)CC3)sc2c1	0	0	0	68	0	23	0	0	0
Cc1c(C(=O)NCc2ccc(Cl)c(Cl)c2)sc(=O)n1Cc1ccc(S(C)(=O)=O)cc1	-	0	-	71.7	-	34.9	0	13.8	0
Cc1cc(OCC(=O)Nc2ccc(N3CCN(C(=O)c4ccco4)CC3)cc2)cc(C)c1Cl	0	0	0	86	0	51	71	18	0
CC(=O)c1cc(Cl)ccc1OCc1cccc(S(=O)(=O)N2CCOCC2)c1	0	0	0	91	0	35	55	13	0
O=C(COc1ccccc1Cl)Nc1ccc(N2CCCC2)cc1	0	0	0	0	0	-	-	-	-
Cc1cccc(C(=O)NNC(=O)c2ccc(Br)cc2)c1	0	0	0	0	0	-	-	-	-
Cc1ccc(-c2[nH]ncc2/C=N/n2c(C)nc3ccccc3c2=O)cc1	0	0	0	50	0	23	0	0	0
CC1=NN(S(=O)(=O)c2ccc(Cl)cc2Cl)C(=O)c2ccccc2O1	0	0	0	0	0	-	-	-	-
CCOC(=O)CNS(=O)(=O)c1ccc(S(=O)(=O)NC2CC2)cc1	0	0	0	0	0	-	-	-	-
Cc1c(C(=O)N2CCN(c3ccccc3)CC2)oc2c1C(=O)CC(C)(C)C2	0	0	0	67.5	0	30.4	53.3	0	0
CC(C)(C)OC(=O)NCCCCCNC(=O)c1nc[nH]c1C(=O)NCC(=O)OCc1ccccc1	0	0	0	77.9	0	38.5	62.4	13.3	0
Cc1ccc(S(=O)(=O)NCC(=O)OC(C)C(=O)NCc2ccc3c(c2)OCO3)cc1 (centres undefined)	-	0	-	0	-	-	-	-	-
Cc1cc(C)cc(Nc2cc(C)nc3nc(C)nn23)c1	0	0	0	0	0	-	-	-	-
CCOc1ccc(-c2ccc(/C=C3/C(=N)N4C(C)=CSC4=NC3=O)o2)c([N+](=O)[O-])c1	0	0	0	59	0	38	50	0	0
CCCOc1ccc(-c2c(C(=O)N/N=C/c3ccc(OCC)cc3)nnn2-c2nonc2N)cc1	0	0	0	0	0	-	-	-	-
CCOC(=O)Cc1csc(NC(=O)c2ccncc2)n1	0	0	0	0	0	-	-	-	-
CCC(=O)c1ccc(OCC(=O)Nc2nc(-c3cccnc3)cs2)cc1	0	0	0	74	0	37	55	0	0
Cc1ccc(C(=O)Nc2ccc(N3CCN(C)CC3)cc2)cc1C	0	0	0	0	0	-	-	-	-
Cc1ccc(S(=O)(=O)NC2CCCc3ccccc32)cc1C (centres undefined)	0	0	0	50	0	0	0	0	0
COc1ccc(C(=O)NCC2OCCc3ccccc32)cc1 (centres undefined)	0	0	0	0	0	-	-	-	-
Cc1cc(-c2nnc(CSc3nnc(NC(=O)c4ccc(C(C)(C)C)cc4)s3)o2)ccc1[N+](=O)[O-]	0	0	0	0	0	-	-	-	-
O=C(NCCc1ccc(F)cc1)c1cccc(NC(=O)c2ccccc2)c1	0	0	0	61	0	33	51	0	0
COCC(=O)Nc1ccc(N2CCOCC2)c(S(=O)(=O)Nc2ccccc2OC)c1	0	0	0	0	0	-	-	-	-
Cc1cc(O)c(S(=O)(=O)c2ccccc2)c(C)c1NS(=O)(=O)c1ccccc1	0	0	0	0	0	-	-	-	-
